Assays:
[1] = Single-dose oral pharmacokinetics in rat; assay type: in vivo; conditions: Sprague-Dawley, plasma
[2] = Plasma exposure in the 8-day mechanistic follow-up study in male rats; assay type: in vivo, Sprague-Dawley rat; conditions: for AUC: male, Sprague-Dawley, plasma, oral; for AUC / AUC0‐24 h (day 1) / AUC0‐24 h (day 8/28): rat; for AUC0‐24 h (day 1) / AUC0‐24 h (day 8/28): males, 8-day study
[3] = Toxicokinetics of the 4-week toxicity study in dog; assay type: in vivo, Beagle dog; conditions: for AUC0‐24 h (day 8/28): day 28
[4] = tested on: total P450; assay: Total P450 concentration in liver microsomes of the 4-week rat toxicity study; assay type: in vivo, Sprague-Dawley rat; conditions: 4 weeks
Summary of the method: (§1)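 Microsomes were made from pooled liver (1.5–2 g per dose group) of 4-week toxicity studies, including vehicle controls. Tissue homogenised in ice-cold 50 mmol/L Tris-HCl pH 7.4 with 250 mmol/L sucrose, spun at 9000 g then 100 000 g (4°C), and the pellet washed in 100 mmol/L pyrophosphate pH 7.25 with 1 mmol/L EDTA. Total P450 by carbon monoxide spectrophotometric assay.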

[5] = tested on: Cyp3a2; assay: Taqman mRNA upregulation in rat liver, 4-week toxicity study; assay type: in vivo, Sprague-Dawley rat; conditions: male rats, 4-week study
Summary of the method: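 Livers came from satellite-group rats of both sexes (n = 5–6) in the 4-week study, dosed once daily at 0, 50, 150, 450 or 1500 mg/kg in modified gelatine. Transcripts quantified by comparative Ct, normalised to 18S and to vehicle-treated controls; fold change = 2−ΔΔCT.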

[6] = tested on: Cyp2c11; assay: Taqman mRNA upregulation in rat liver, 8-day mechanistic follow-up study; assay type: in vivo, Sprague-Dawley rat; conditions: male rats, 8-day follow-up study, relative to vehicle control
Summary of the method: (§2)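 Male Sprague-Dawley rats (n = 4) were given 0, 5, 15 or 50 mg/kg daily for 8 days as a suspension in modified gelatine. Liver transcripts were normalised to 18S and to vehicle-treated rats by the ΔΔCT method; fold = 2−ΔΔCT.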

[7] = tested on: Cyp3a1; assay: as above; assay type: in vivo, Sprague-Dawley rat; conditions: male rats, 8-day follow-up study, relative to vehicle control
Summary of the method: as §2

[8] = tested on: total P450; assay: Total P450 concentration in liver microsomes of the 4-week dog toxicity study; assay type: in vivo, Beagle dog; conditions: 4 weeks
Summary of the method: as §1

[9] = tested on: CYP3A4; assay: Induction of P450 mRNA in human hepatocytes; assay type: cell-based; conditions: 10 µmol/L
Summary of the method: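 Three human hepatocyte batches were cultured as monolayers and treated for 48–89 h with test compound, diluted 1000-fold from DMSO stock, or vehicle. Medium with fresh drug renewed every 24 h; rifampicin and omeprazole served as positive controls. CYP mRNA then measured.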

[10] = molecular target: T1, human pregnane X receptor (Homo sapiens, UniProt O75469); assay: PXR reporter-gene assay in green monkey kidney CV-1 cells; assay type: cell-based
T1 sequence (O75469 1-434): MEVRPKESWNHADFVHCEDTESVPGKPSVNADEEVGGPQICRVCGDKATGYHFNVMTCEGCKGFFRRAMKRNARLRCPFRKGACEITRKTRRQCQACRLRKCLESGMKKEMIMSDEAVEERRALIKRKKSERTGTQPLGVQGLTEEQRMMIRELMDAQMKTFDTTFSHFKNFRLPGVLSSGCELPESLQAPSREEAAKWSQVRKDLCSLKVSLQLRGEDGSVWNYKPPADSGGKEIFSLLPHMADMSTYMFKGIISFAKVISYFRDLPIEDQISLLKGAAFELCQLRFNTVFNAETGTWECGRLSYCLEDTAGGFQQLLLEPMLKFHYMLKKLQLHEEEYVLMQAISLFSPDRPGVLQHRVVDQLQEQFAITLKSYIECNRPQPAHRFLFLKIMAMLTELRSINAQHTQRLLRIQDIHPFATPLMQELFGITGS
Summary of the method: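 CV-1 cells were grown 3 days in DMEM/F12 with charcoal-treated FBS, then seeded at 25 000/well and lipofected with hPXR expression vector (0.1 ng), CYP3A4-luciferase reporter (20 ng) and β-galactosidase vector (60 ng). After 24 h, cells were treated 24 h in triplicate with 0.03–30 µmol/L test compound or rifampicin in delipidated charcoal-treated FBS medium. Luciferase normalised to β-galactosidase, expressed as fold over DMSO.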

[11] = man, therapeutic dose of 10 mg; clinical trials ref 19; cited from earlier work
[12] = tested on: CYP3A4; conditions: clinical trials, man, 10 mg; cited from earlier work
[13] = tested on: hepatic OATP transporters; conditions: partitions into liver by passive diffusion; cited from earlier work
[14] = cited from earlier work

SMILES: CCCNS(=O)(=O)Nc1ncnc(OCCOc2ncc(Br)cn2)c1-c1ccc(Br)cc1 [macitentan]
- AUC ([1]; female, 3 mg/kg): 18400 ng·h/mL
- Cmax ([1]; female, 3 mg/kg): 850 ng/mL
- Tmax ([1]; female, 3 mg/kg): 8 h
- bioavailability ([1]; female, 3 mg/kg): 62%
- AUC ([1]; male, 3 mg/kg): 3240 ng·h/mL
- Cmax ([1]; male, 3 mg/kg): 380 ng/mL
- Tmax ([1]; male, 3 mg/kg): 6 h
- bioavailability ([1]; male, 3 mg/kg): 53%
- AUC ([1]; male, 30 mg/kg): 97400 ng·h/mL
- Cmax ([1]; male, 30 mg/kg): 7300 ng/mL
- Tmax ([1]; male, 30 mg/kg): 16 h
- change in AUC0‐24h after 8 days treatment ([2]; male rats, 3 mg/kg): No change
- AUC0‐24h (day 1) as percent of the AUC0‐24h (day 1) in the 4‐week study ([2]; male rats, 50 mg/kg, different macitentan batches (particle size)): 13%
- AUC ([2]; 15 mg/kg): 20300 ng·h/mL
- AUC ([2]; 50 mg/kg): 26800 ng·h/mL
- AUC0‐24 h (day 1) ([2]; 3 mg/kg daily oral): 3.09 μg/mL"h
- AUC0‐24 h (day 8/28) ([2]; 3 mg/kg daily oral): 3.05 μg/mL"h
- AUC0‐24 h (day 1) ([2]; 15 mg/kg daily oral): 20.3 μg/mL"h
- AUC0‐24 h (day 8/28) ([2]; 15 mg/kg daily oral): 12.3 μg/mL"h
- AUC0‐24 h (day 1) ([2]; 50 mg/kg daily oral): 26.8 μg/mL"h
- AUC0‐24 h (day 8/28) ([2]; 50 mg/kg daily oral): 16.8 μg/mL"h
- increase in AUC0‐24h from 50 to 500 mg/kg ([3]; 4-week toxicity study): 5.1 fold
- AUC ([3]; beagle, plasma, oral, 5 mg/kg): 17500 ng·h/mL
- AUC0‐24 h (day 1) ([3]; females, 5 mg/kg daily oral): 11.6 μg/mL"h
- AUC0‐24 h (day 8/28) ([3]; females, 5 mg/kg daily oral): 10.5 μg/mL"h
- AUC0‐24 h (day 1) ([3]; females, 50 mg/kg daily oral): 94.8 μg/mL"h
- AUC0‐24 h (day 8/28) ([3]; females, 50 mg/kg daily oral): 46.5 μg/mL"h
- AUC0‐24 h (day 1) ([3]; females, 500 mg/kg daily oral): 504 μg/mL"h
- AUC0‐24 h (day 8/28) ([3]; females, 500 mg/kg daily oral): 84.4 μg/mL"h
- AUC0‐24 h (day 1) ([3]; males, 5 mg/kg daily oral): 17.5 μg/mL"h
- AUC0‐24 h (day 8/28) ([3]; males, 5 mg/kg daily oral): 14.7 μg/mL"h
- AUC0‐24 h (day 1) ([3]; males, 50 mg/kg daily oral): 134 μg/mL"h
- AUC0‐24 h (day 8/28) ([3]; males, 50 mg/kg daily oral): 39.1 μg/mL"h
- AUC0‐24 h (day 1) ([3]; males, 500 mg/kg daily oral): 692 μg/mL"h
- AUC0‐24 h (day 8/28) ([3]; males, 500 mg/kg daily oral): 44.9 μg/mL"h
- P450 (total, liver microsomes) ([4]; female rats, macitentan 50 mg/kg daily): 1.05 nmol/mg
- P450 (total, liver microsomes) ([4]; female rats, macitentan 150 mg/kg daily): 1.15 nmol/mg
- P450 (total, liver microsomes) ([4]; female rats, macitentan 450 mg/kg daily): 1.18 nmol/mg
- P450 (total, liver microsomes) ([4]; female rats, macitentan 1500 mg/kg daily): 0.90 nmol/mg
- P450 (total, liver microsomes) ([4]; male rats, macitentan 50 mg/kg daily): 1.35 nmol/mg
- P450 (total, liver microsomes) ([4]; male rats, macitentan 150 mg/kg daily): 1.41 nmol/mg
- P450 (total, liver microsomes) ([4]; male rats, macitentan 450 mg/kg daily): 1.33 nmol/mg
- P450 (total, liver microsomes) ([4]; male rats, macitentan 1500 mg/kg daily): 1.45 nmol/mg
- Upregulation of Cyp3a2 mRNA ([5]; 50 mg/kg daily, relative to vehicle control = 1.00): 3.65 ± 1.03
- Upregulation of Cyp3a2 mRNA ([5]; 150 mg/kg daily, relative to vehicle control): 4.53 ± 1.31
- Upregulation of Cyp3a2 mRNA ([5]; 450 mg/kg daily, relative to vehicle control): 5.21 ± 1.33
- Upregulation of Cyp3a2 mRNA ([5]; 1500 mg/kg daily, relative to vehicle control): 6.50 ± 2.40
- Upregulation of Cyp2c11 mRNA ([6]; 5 mg/kg daily): 1.55 ± 0.22
- Upregulation of Cyp2c11 mRNA ([6]; 15 mg/kg daily): 1.65 ± 1.35
- Upregulation of Cyp2c11 mRNA ([6]; 50 mg/kg daily): 2.50 ± 0.85
- Upregulation of Cyp3a1 mRNA ([7]; 5 mg/kg daily): 1.66 ± 0.75
- Upregulation of Cyp3a1 mRNA ([7]; 15 mg/kg daily): 2.53 ± 2.02
- Upregulation of Cyp3a1 mRNA ([7]; 50 mg/kg daily): 6.04 ± 3.00
- P450 (total, liver microsomes) ([8]; female dogs, macitentan 5 mg/kg daily): 0.63 nmol/mg
- P450 (total, liver microsomes) ([8]; female dogs, macitentan 50 mg/kg daily): 0.87 nmol/mg
- P450 (total, liver microsomes) ([8]; female dogs, macitentan 500 mg/kg daily): 0.84 nmol/mg
- P450 (total, liver microsomes) ([8]; male dogs, macitentan 5 mg/kg daily): 0.50 nmol/mg
- P450 (total, liver microsomes) ([8]; male dogs, macitentan 50 mg/kg daily): 0.73 nmol/mg
- P450 (total, liver microsomes) ([8]; male dogs, macitentan 500 mg/kg daily): 1.00 nmol/mg
- increase in CYP3A4 mRNA vs DMSO control [9]: about 11 fold
- EC50 [10]: 1200 nM
- plasma exposure (AUC0‐24h) [11]: 5.4 µg·h/mL
- effect on the pharmacokinetics of the sensitive CYP3A4 substrate sildenafil [12]: neither changed the pharmacokinetics
- substrate of hepatic OATP transporters [13]: not a substrate of hepatic OATP transporters
- aqueous solubility [14]: low aqueous solubility

— PMC7330163 (Pharmacology Research & Perspectives, 2020)
